Experiment [1] is described as follows: Cytotoxicity against human SH-SY5Y cells after 48 hrs by MTT assay. The class given is functional, cell-based. Put shortly: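 SH-SY5Y, after overnight growth, were exposed continuously to compounds for 48 h in DMEM with 10% FBS. Then PBS washes, 4 h with 0.5 mg/ml MTT in serum-free DMEM, DMSO solubilization of formazan, and OD at 570 nm.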
For orientation: Tetrazolium dyes change colour on reduction, which living cells bring about.

Experiment [2] has as its system HepG2. The experiment in a line: Cytotoxicity against human HepG2 cells after 48 hrs by MTT assay. It is filed as functional, cell-based. The conditions noted are these: HepG2, 48 h. Put shortly:
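HepG2 kept in MEM with 10% FBS and 1% penicillin/streptomycin at 37 °C, 5% CO2. After overnight growth, cells were exposed continuously to compounds for 48 h in MEM with 10% FBS. They were then PBS-washed and given 0.5 mg/ml MTT in serum-free DMEM for 4 h. Formazan was dissolved in DMSO and read at 570 nm.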

Experiment [3] has as its system MCF7. The experiment in a line: Cytotoxicity against human MCF7 cells after 48 hrs by MTT assay. It is filed as functional, cell-based. The conditions noted are these: MCF7, 48 h. Put shortly:
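MCF-7 cells were grown overnight, then treated continuously for 48 h with compounds in DMEM containing 10% FBS. After two PBS washes, cells got 0.5 mg/ml MTT in serum-free DMEM for 4 h. Formazan was solubilized in DMSO and OD read at 570 nm.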

A short description of experiment [4]: Cytotoxicity against human SH-SY5Y cells at 1 uM after 48 hrs by MTT assay. The class given is functional. Put shortly: (§1)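 SH-SY5Y cells were grown overnight and treated for 48 h at the stated concentration in DMEM/10% FBS, as part of a dose-response series. After PBS washes, cells were incubated 4 h with 0.5 mg/ml MTT in serum-free DMEM. Formazan was dissolved in DMSO and read at 570 nm to give inhibition rate.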

In experiment [5] the test system is HepG2. The experiment in a line: Cytotoxicity against human HepG2 cells at 1 uM after 48 hrs by MTT assay. It is filed as functional, cell-based. Put shortly:
(§2)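 After overnight plating, HepG2 cells (maintained in MEM/10% FBS/1% pen-strep, 37 °C, 5% CO2) were treated at a fixed compound concentration for 48 h in MEM plus 10% FBS. MTT was 0.5 mg/ml in serum-free DMEM for 4 h after PBS washes, with formazan taken up in DMSO. Absorbance at 570 nm gave percent proliferation inhibition, part of a dose-response series.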

Experiment [6] has as its system MCF7. The experiment in a line: Cytotoxicity against human MCF7 cells at 1 uM after 48 hrs by MTT assay. The class given is functional, cell-based. Put shortly: (§3)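 Percent proliferation inhibition of MCF-7 at a single concentration, taken from a dose-response series. Cells were plated overnight, then compound-treated for 48 h in DMEM + 10% FBS. They were washed with PBS and incubated 4 h with 0.5 mg/ml MTT in serum-free DMEM. Formazan was dissolved in DMSO and read at 570 nm.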

Another experiment has as its system SH-SY5Y. The experiment in a line: Cytotoxicity against human SH-SY5Y cells at 10 uM after 48 hrs by MTT assay. It is filed as functional, cell-based. Put shortly:
as §1

The test system of experiment [7] is HepG2. The experiment in a line: Cytotoxicity against human HepG2 cells at 10 uM after 48 hrs by MTT assay. It is filed as functional, cell-based. Put shortly: as §2
Experiment [8] concerns MCF7. The experiment in a line: Cytotoxicity against human MCF7 cells at 10 uM after 48 hrs by MTT assay. It is filed as functional, cell-based. Put shortly:
as §3

A short description of experiment [9]: Cytotoxicity against human SH-SY5Y cells at 5 uM after 48 hrs by MTT assay. The class given is functional. Put shortly: as §1
Experiment [10] relates to HepG2. The experiment in a line: Cytotoxicity against human HepG2 cells at 5 uM after 48 hrs by MTT assay. It is filed as functional. The conditions noted are these: HepG2, 48 h. Put shortly:
as §2

The subject of experiment [11] is MCF7. The experiment in a line: Cytotoxicity against human MCF7 cells at 5 uM after 48 hrs by MTT assay. It is filed as functional. The settings on record: MCF7, 48 h. Put shortly:
as §3

Activity calls are given as the source filed them. No cut-off for these calls is given here.

Take `O=S(=O)(CCC(F)=C(F)F)c1ccccn1`: the IC50 (in experiment [1]; with HepG2 [2]; in the experiment with MCF7 [3]) was above 120 µM in each case.

On to `[O-][S+](CCC(F)=C(F)F)c1ncc(-c2ccncc2)s1` (stereo unspecified), for which the IC50 (in [1]; in the experiment with HepG2 [2]; in the experiment on MCF7 [3]) was above 120 µM throughout.

Take `c1ccc2sc(SN(C3CCCCC3)C3CCCCC3)nc2c1`: the IC50 in experiment [1] is 69.1 µM; in the experiment with HepG2 [2], above 120 µM; with MCF7 [3] it was above 120 µM.

`[O-][S+](CCC(F)=C(F)F)c1nccs1` (stereo unspecified): the IC50 (in experiment [1]; with HepG2 [2]; in the experiment with MCF7 [3]) was above 120 µM throughout.

`[O-][S+](CCC(F)=C(F)F)c1nc2ccccc2[nH]1` (stereo unspecified): the IC50 (in [1]; in the experiment with HepG2 [2]; in the experiment with MCF7 [3]) was above 120 µM throughout.

For the compound `[O-][S+](CCC(F)(Cl)C(F)(F)Cl)c1nc2ccc(Cl)cc2s1` (stereo unspecified), the IC50 in experiment [1] amounted to 2.1 µM; in the experiment with HepG2 [2], 6.9 µM; in the experiment on MCF7 [3], 12.2 µM. For the same compound, in [4], at 1 µM the inhibition was 50%. Moreover, the inhibition entry with HepG2 [5] and with MCF7 [6] was “inactive” in each case.

Consider `CC(c1nccs1)C(C#N)C#N` (stereo unspecified), for which the IC50 (in [1]; with HepG2 [2]; with MCF7 [3]) was above 120 µM throughout.

For `FC(F)=C(F)CCSc1nccs1`, the IC50 (in experiment [1]; in the experiment with HepG2 [2]; in the experiment with MCF7 [3]) was above 120 µM in each case.

For `FC(F)=C(F)CCSc1ncc(-c2ccncc2)s1`, the IC50 (in experiment [1]; in the experiment on HepG2 [2]; in the experiment with MCF7 [3]) was above 120 µM each time.

On to `FC(F)=C(F)CCSc1nc2ccc(OC(F)F)cc2[nH]1`, for which the IC50 (in experiment [1]; in the experiment on HepG2 [2]; in the experiment with MCF7 [3]) was above 120 µM each time.

Turning to `Cn1c(SCCC(F)=C(F)F)nc(-c2ccncc2)cc1=O`, the IC50 (in [1]; in the experiment on HepG2 [2]; in the experiment with MCF7 [3]) was above 120 µM throughout.

For the compound `N#CC(C#N)=Cc1nccs1`, the IC50 (in [1]; in the experiment with HepG2 [2]; in the experiment with MCF7 [3]) was above 120 µM each time.

Regarding `O=S(=O)(CCC(F)=C(F)F)c1nc2ccc(OC(F)F)cc2[nH]1`, the IC50 (in experiment [1]; with HepG2 [2]; in the experiment on MCF7 [3]) was above 120 µM in each case.

For `[O-][S+](CCC(F)(Cl)C(F)(F)Cl)c1nc2ccccc2s1` (stereo unspecified), the IC50 was 41.5 µM in [1], 13.5 µM with HepG2 [2] and 17.1 µM in the experiment on MCF7 [3]. For the same compound, the result in the experiment on SH-SY5Y, in the experiment with HepG2 [7] and with MCF7 [8] was Active.

Turning to `c1ccc2sc(SNC3CCCCC3)nc2c1`, the IC50 was above 120 µM in experiment [1], 55 µM with HepG2 [2] and 89.2 µM with MCF7 [3].

Take `CC(=O)O[C@H]1C(=O)[C@@]2(C)[C@H]([C@H](OC(=O)c3ccccc3)[C@]3(O)C[C@H](OC(=O)[C@H](O)[C@@H](NC(=O)c4ccccc4)c4ccccc4)C(C)=C1C3(C)C)[C@]1(OC(C)=O)CO[C@@H]1C[C@@H]2O` [PACLITAXEL]: the IC50 was determined as 0.045 µM with HepG2 [2] and 0.032 µM in the experiment on MCF7 [3].

`[O-][S+](CCC(F)=C(F)F)c1nc2ccccc2o1` (stereo unspecified): the IC50 in experiment [1] stood at 0.4 µM; with HepG2 [2], 5.6 µM; in the experiment with MCF7 [3], 4.5 µM. The inhibition at 5 µM in [9] worked out at 60%; in the experiment with HepG2 [10] it was 60%; in the experiment with MCF7 [11] it was 20%.

Consider `FC(F)(Cl)C(F)(Cl)CCSc1nc2ccccc2s1` (stereo unspecified), for which the IC50 (in experiment [1]; in the experiment on HepG2 [2]; with MCF7 [3]) was above 120 µM in each case.

As to `FC(F)=C(F)CCSc1ncc(Cl)s1`, the IC50 (in [1]; in the experiment on HepG2 [2]; in the experiment with MCF7 [3]) was above 120 µM throughout.

Consider `CC(c1nccs1)C(C#N)(C#N)CCC(F)=C(F)F` (stereo unspecified), for which the IC50 (in experiment [1]; with HepG2 [2]; in the experiment with MCF7 [3]) was above 120 µM throughout.

Take `N#CC(C#N)(CCC(F)=C(F)F)Cc1nccs1`: the IC50 (in [1]; with HepG2 [2]; with MCF7 [3]) was above 120 µM throughout.

As for `FC(F)=C(F)CCSc1nc2ccccc2[nH]1`, the IC50 (in [1]; in the experiment with HepG2 [2]; in the experiment on MCF7 [3]) was above 120 µM each time.

For the compound `O=S(=O)(CCC(F)=C(F)F)c1nccs1`, the IC50 (in [1]; with HepG2 [2]; in the experiment with MCF7 [3]) was above 120 µM throughout.

Consider `CC(=C(C#N)C#N)c1nccs1`, for which the IC50 in [1] is 68.8 µM; in the experiment on HepG2 [2] it was 105 µM; in the experiment with MCF7 [3] it was 110 µM.

In the case of `FC(F)=C(F)CCSc1ccccn1`, the IC50 (in [1]; with HepG2 [2]; in the experiment with MCF7 [3]) was above 120 µM in each case.

In [1], `COc1ccc2c(c1OC)C(=O)O[C@@H]2[C@H]1c2c(cc3c(c2OC)OCO3)CCN1C` [NOSCAPINE] displayed an IC50 of 80.3 µM.

Turning to `[O-][S+](CCC(F)=C(F)F)c1nc2ccccc2s1` (stereo unspecified), the IC50 is 7 µM in experiment [1], 4.7 µM in the experiment with HepG2 [2] and 8.6 µM in the experiment on MCF7 [3].

As to `O=S(=O)(CCC(F)=C(F)F)c1ncc(-c2ccncc2)s1`, the IC50 (in [1]; in the experiment with HepG2 [2]; with MCF7 [3]) was above 120 µM throughout.

Regarding `O=S(=O)(CCC(F)=C(F)F)c1nc2ccccc2[nH]1`, the IC50 (in experiment [1]; in the experiment on HepG2 [2]; in the experiment with MCF7 [3]) was above 120 µM in each case.

Consider `FC(F)=C(F)CCSc1nnc(S)s1`, for which the IC50 (in experiment [1]; in the experiment with HepG2 [2]; in the experiment on MCF7 [3]) was above 120 µM throughout.

Regarding `O=S(=O)(CCC(F)(Cl)C(F)(F)Cl)c1nc2ccccc2s1` (stereo unspecified), the IC50 in [1] was determined as 4.5 µM; in the experiment on HepG2 [2], 4.5 µM; in the experiment on MCF7 [3], 10.1 µM.

In the case of `FC(F)(Cl)C(F)(Cl)CCSc1nc2ccc(Cl)cc2s1` (stereo unspecified), the half-maximal inhibitory concentration (IC50) (in experiment [1]; with HepG2 [2]; in the experiment with MCF7 [3]) was above 120 µM in each case.

`CC(C)(c1nccs1)C(C#N)C#N`: the IC50 (in experiment [1]; with HepG2 [2]; with MCF7 [3]) was above 120 µM in each case.

For the compound `O=S(=O)(CCC(F)(Cl)C(F)(F)Cl)c1nc2ccc(Cl)cc2s1` (stereo unspecified), the IC50 in [1] came out at 6 µM; with HepG2 [2] it was 6.1 µM; in the experiment with MCF7 [3] it was 8.4 µM.

Regarding `c1ccc2sc(SSc3nc4ccccc4s3)nc2c1` [BENZOTHIAZYL DISULFIDE], the IC50 (in [1]; in the experiment with HepG2 [2]; in the experiment with MCF7 [3]) was above 120 µM each time.

Turning to `N#CC(C#N)Cc1nccs1`, the IC50 (in experiment [1]; in the experiment on HepG2 [2]; in the experiment with MCF7 [3]) was above 120 µM throughout.

`FC(F)=C(F)CCSc1nc2ccccc2o1`: the IC50 (in [1]; in the experiment on HepG2 [2]; with MCF7 [3]) was above 120 µM each time.

Consider `O=S(=O)(CCC(F)=C(F)F)c1nc2ccccc2s1`, for which the IC50 in experiment [1] was 2.64 µM; with HepG2 [2], 3.71 µM; in the experiment with MCF7 [3] it was 7.2 µM. In experiment [4], this compound displayed an inhibition at 1 µM of 50%. Further, the inhibition entry in the experiment with HepG2 [5] and with MCF7 [6] was “inactive” in each case.

In the case of `FC(F)=C(F)CCSc1nc2ccccc2s1`, the IC50 (in experiment [1]; in the experiment with HepG2 [2]; in the experiment on MCF7 [3]) was above 120 µM each time.

Usually IC50 stands for the midpoint of a concentration-inhibition curve. Lower therefore signals greater potency. Broadly, the inhibition is how much of the control response was suppressed.

The values are drawn from ChEMBL document CHEMBL3414424, “Fluoroalkane thioheterocyclic derivatives and their antitumor activity” (Eur J Med Chem, 2015).
